Most compounds without a hit are left out; they make up all but 4.1% or so of the library.
KCNQ1 inh – human KCNQ1 channel inhibition; AID 2642; B-score at 10 µM; P51787; CHO-K1 KCNQ1, FluxOR thallium flux fluorescence; active compounds read high; 310,000 compounds, 1.3% hits;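 active = compounds whose thallium flux B-score, printed positive for inhibition, exceeds three library SD while starting fluorescence stays within three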;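 note: channel opened by potassium depolarization with thallium stimulus after 20 min compound exposure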
KCNK9 block – blocks the human KCNK9 two-pore domain potassium channel; 310,000 compounds, 1.2% hits; B-score at 10 µM; HEK293 KCNK9, FluxOR thallium flux fluorescence; active compounds read low;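 active = ratio B-score over 3 SD below the library mean, with starting fluorescence within 5 SD of its mean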;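 note: negative B-score means less thallium flux so channel inhibition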
Target sequence (Q9NPC2 whole entry, looked up, the tested form may be a part): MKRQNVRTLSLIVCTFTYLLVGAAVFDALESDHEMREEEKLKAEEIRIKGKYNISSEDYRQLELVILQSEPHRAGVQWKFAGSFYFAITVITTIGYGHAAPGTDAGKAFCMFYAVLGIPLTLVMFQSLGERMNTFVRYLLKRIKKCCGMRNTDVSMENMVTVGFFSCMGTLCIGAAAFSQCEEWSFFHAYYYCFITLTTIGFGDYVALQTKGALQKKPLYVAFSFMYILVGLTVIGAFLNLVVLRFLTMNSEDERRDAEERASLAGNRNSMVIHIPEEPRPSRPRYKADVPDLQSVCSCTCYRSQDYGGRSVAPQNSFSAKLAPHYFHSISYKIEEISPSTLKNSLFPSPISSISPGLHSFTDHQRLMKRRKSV
hERG protect – shields human hERG channel from block by proarrhythmic agents; 310,000 compounds, 0.51% hits; Q12809; CHO-hERG, FluxOR thallium flux, dofetilide IC70 present; activation (rescue from dofetilide block), less the hit threshold, % at 10 µM;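 active = activation above the mean of controls blocked by dofetilide plus 5 SD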;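 note: thallium influx through hERG after potassium depolarization seen as dye fluorescence rise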
KCNK3 block – human KCNK3 channel inhibition, primary screen. B-score at 10 µM. AID 602410. 340,000 compounds, 0.84% hits. O14649. CHO-KCNK3 thallium flux, FluxOR fluorescence; active compounds read low;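 active = B-score under library mean minus 4 SD, starting fluorescence ratio at most library mean plus 5 SD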;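 note: more negative B-score means stronger inhibition of thallium flux through KCNK3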
KCC2 mod – modulators of human KCC2 chloride dependent transport | KCC2 cells, thallium flux FluoZin-2 fluorescence | B-score of Tl+ flux slope (higher = more flux/activation; lower = inhibition) at 10 µM | 190,000 compounds, 2.2% hits;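 active = thallium flux slope and its plate-corrected score both differing from the plate sample mean at a set confidence after two filtering rounds, in either direction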;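 note: slope of fluorescence scaled to starting intensity during 10 to 20 s after thallium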
KCNQ1 pot – potentiators or activators of human KCNQ1 potassium channel. P51787. CHO-K1 KCNQ1, thallium flux FluxOR fluorescence; active compounds read high. B-score at 10 µM. 310,000 compounds, 0.35% hits. AID 2648;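 active = fluorescence ratio B-score, a plate-corrected score, at least three library SD, with initial intensity B-score within 5 SD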
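Assay system: stable KCNQ1 CHO-K1 line; medium: assay buffer, equal DMSO in all wells; timing: 90 min dye loading and 20 min compound exposure, both at room temperature; technique: kinetic FluxOR thallium fluorescence, 10-s 1-Hz baseline, 110-s post-stimulus read; read-out basis: B score of baseline-normalized fluorescence ratio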
KCNK9 block conf – human KCNK9 inhibitor confirmation; shares compounds with KCNK9 block; HEK293 KCNK9 cells, FluxOR thallium flux fluorescence; inhibition, % at 10 µM; 4,900 compounds, 43% hits; AID 492992;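 active = thallium signal inhibited by more than 5 SD of the compound-free buffer control wells, on both duplicate plates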;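 note: 0% = assay buffer control wells without compound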
Kir2-1 spec – mouse Kir2.1 off-target activity of KCNK9 modulators; 4,900 compounds, 4% hits; inhibition, % at 10 µM; AID 492993; Kir2.1 cells, FluxOR thallium flux fluorescence; shares compounds with KCNK9 block;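 active = thallium signal drop more than 5 SD beyond the mean of the no-compound control wells, seen in both duplicate plates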;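 note: signal is fluorescence rise after thallium addition divided by baseline fluorescence; plate controls were assay buffer only for no effect and full block by chlorpromazine control for full effect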
HEK293 Tl ctr – non-induced cell nonspecific activity of KCNK9 modulators | 4,900 compounds, 40% hits | shares compounds with KCNK9 block | non-induced KCNK9-HEK293, FluxOR thallium flux | inhibition, % at 10 µM | AID 492997;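 active = thallium signal drop beyond 5 SD of the untreated control mean, on both duplicate plates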;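 note: plate controls were buffer only IC0 wells for no effect and SID17386958 at its maximal inhibitory level for full effect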
* = called active by the depositor; i = inactive; nt = not tested or not shown.

SMILES | KCNQ1 inh | KCNK9 block | hERG protect | KCNK3 block | KCC2 mod | KCNQ1 pot | KCNK9 block conf | Kir2-1 spec | HEK293 Tl ctr
CCOC(=O)c1sc(-c2ccc(OC)cc2)cc1NC(C)=O | i | i | -2 | i | 0.67 | i | i | i | i
CC[C@H](C)[C@@H](CNC)NC[C@@H](Cc1ccc(O)cc1)NCC(C)(C)C | i | i | -10 | i | nt | i | nt | nt | nt
COc1ccc(NC(=O)CN(C)Cc2cccs2)cc1Cl | i | -13* | -12 | -11* | nt | i | 32%* | i | 33%*
COC(=O)c1sc(NC(=O)CN2CCN(c3cccc(Cl)c3)CC2)c(C(=O)OC)c1C | nt | nt | nt | i | nt | nt | nt | nt | nt
O=C(Nc1c2c(nn1-c1ccc(Cl)cc1)CS(=O)(=O)C2)C1CC1 | i | i | -4 | i | nt | i | nt | nt | nt
CCC(=O)N(CCC1(c2ccccc2OC)CCOC(C(C)C)C1)Cc1ccco1 (stereo not drawn) | i | -14* | -16 | i | -2.2 | i | 47%* | i | 46%*
CC1CCN(CC(=O)N2c3ccccc3CC2C)CC1 (stereo not drawn) | i | i | -18 | i | -0.87 | i | nt | nt | nt
CCOc1ccccc1C(=O)Nc1ccccc1-c1ccccc1 | i | -8.8* | -20 | i | -0.79 | i | 72%* | 38%* | 25%*
CC(C)S(=O)(=O)c1nsc2nc(=O)c(/C=C3\C=Nc4ccccc43)c(N)n12 | i | i | -22 | i | -0.35 | i | i | i | i
Cc1ccc(OCC(=O)NNC(=S)NC(=O)C2CC2)c(C)c1 | i | i | -10 | i | nt | i | nt | nt | nt
CCC(=NCCc1c(C)[nH]c2ccc(OC(F)(F)F)cc12)C1=C(O)CC(c2ccccc2)CC1=O (stereo not drawn) | i | i | -15 | i | -0.14 | i | nt | nt | nt
c1csc(C(c2nnnn2C2CCCCC2)N2CCCC3(CCCCC3)C2)c1 (stereo not drawn) | i | i | -13 | i | 0.19 | i | nt | nt | nt
Cc1nn2c(N3CCN(c4ccccn4)CC3)cc(C(C)C)nc2c1-c1ccccc1 | i | -12* | -7 | i | nt | i | 63%* | i | 38%*
Cc1noc(C)c1NC(=O)N(C)C[C@H]1Oc2ccc(NC(=O)Cn3cnnn3)cc2C(=O)N([C@H](C)CO)C[C@@H]1C | nt | nt | nt | i | nt | nt | nt | nt | nt
COc1ccc(C(=O)Nc2cc(C(=O)c3ccccc3)c(C)oc2=O)cc1 | i | i | -7 | i | nt | i | nt | nt | nt
Cc1cccc(N2CCN(C(=O)c3c(C)nn(Cc4ccccc4Cl)c3C)CC2)c1C | i | i | -11 | i | -0.11 | i | i | i | i
S=c1[nH]c2ccc(Cl)cc2[nH]1 | i | i | -9 | i | 0.34 | i | nt | nt | nt
C=CCSc1nnc(CCCCCN2C(=O)c3cccc4cccc(c34)C2=O)o1 | i | i | -10 | i | -2 | i | i | 35%* | i
Cc1cc(C(=O)COC(=O)c2ccc(Br)o2)c(C)n1Cc1ccco1 | i | i | -8 | nt | 0.41 | i | i | i | i
c1ccc(-c2nc(NCc3ccco3)c3oc4ccccc4c3n2)cc1 | i | -8.7* | -18 | i | 0.53 | i | 38%* | i | 35%*
Cc1ccc(C(C)C)c(OCCNCCc2ccccc2)c1 | i | i | -18 | i | nt | i | i | 50%* | i
Cc1nn(CC2CC2)c(=O)n1-c1ccc(Oc2ccccc2)cc1 | i | i | -3 | i | -1.8 | i | i | i | i
CN(C(=O)c1cc(COc2ccc(F)cc2Cl)on1)C1CCCc2ccccc21 (stereo not drawn) | i | i | -9 | i | nt | i | i | i | 24%*
COc1ccc(OC)c(Nc2cc(-c3ccccc3)nc(N)n2)c1 | i | -8.2* | -11 | nt | 0.15 | i | 32%* | i | i

High-throughput results as filed in PubChem.
